Measured values from different studies.
Compare with care: the assays were run in different laboratories.
Target: Serine/threonine-protein kinase PAK 1 (PAK1, Homo sapiens, UniProt Q13153)

Structure (SMILES)	observed	mode	method	tested at	measurement	value
Cc1ccc(NC(=O)c2ccc(C)c(C(F)(F)F)c2)cc1C#Cc1nn(C2CCC(O)CC2)c2ncnc(N)c12 (stereo not shown)	cell-free assay	–	–	10 µM	remaining signal	87%
CS(=O)(=O)NCC[C@H](NC(=O)c1cncc2c1cnn2-c1ccc(F)cc1)c1ccnc(S(C)(=O)=O)c1	cell-free assay	–	competition with immobilised ligand	1 µM	remaining binding	88%
O=C1Nc2ccc(Cl)cc2C1=Cc1cc(Cl)c(O)c(Cl)c1	cell-free assay	–	–	0.5 µM	remaining signal	97.2%
COc1ccc2c(c1)O[C@@H](c1ccc(OC)c(OC)c1)C[C@H]2NC(=O)C1(c2ccc3c(c2)OC(F)(F)O3)CC1	cell-free assay	–	competition with immobilised ligand	1 µM	remaining binding	89%
O=S(=O)(Nc1cc(Sc2ncn[nH]2)c(O)c2ccccc12)c1ccc(-c2ccccc2)cc1	enzyme activity	inhibitor	–	1 µM	remaining activity	≥ 75%
CC(C)(C)c1nc(-c2cccc(NS(=O)(=O)c3c(F)cccc3F)c2F)c(-c2ccnc(N)n2)s1	enzyme activity	inhibitor	radiometric	1 µM	remaining activity	91%
Nc1cnc(N2CCc3cc(S(=O)(=O)Nc4c(F)cc(Cl)cc4F)cc(N4CCCC4=O)c32)nc1	cell-free assay	–	competition with immobilised ligand	1 µM	remaining binding	89%
CN(C)C1CCN(CC#Cc2nn(C3CCCC3)c3nc(NCc4ccccc4)ncc23)C1 (stereo not shown)	enzyme activity	inhibitor	FRET	1 µM	inhibition	4%
CCOCCn1cc(C(=O)Nc2ccc(-n3nc(-c4cccnc4)cc3C(F)(F)F)cn2)ccc1=O	cell-free assay	–	competition with immobilised ligand	1 µM	remaining binding	96%
Cc1sc(C(=O)NC2COC2)cc1-n1cc(NC(=O)Nc2c(F)cccc2Cl)cn1	enzyme activity	inhibitor	–	10 µM	remaining activity	104%
COc1cc2ncnc(Nc3ccc(Oc4ccccc4)cc3C)c2cc1OC	enzyme activity	inhibitor	–	1 µM	inhibition	4%
C=CC(=O)Nc1cc(Nc2nccc(Nc3cc(Cl)c(F)cc3C(C)(C)O)n2)c(OC)cc1N1CC[C@@H](N(C)C)C1	enzyme activity	inhibitor	–	1 µM	inhibition	-9%
O=C(Nc1cnn(-c2csc(C(=O)NC3COC3)c2)c1)Nc1c(F)cccc1Cl	enzyme activity	inhibitor	–	5 µM	remaining activity	81.2%
CCc1ccccc1C(=O)Nc1n[nH]c2c(C)c(F)c(C3C(C#N)=C(C)N(C)C(C)=C3C#N)cc12	cell-free assay	–	competition with immobilised ligand	1 µM	remaining binding	82%
CS(=O)(=O)Nc1cccc(-c2csc(NC(=O)CSc3nc4nccnc4c(=O)n3CCc3ccccc3)n2)c1	enzyme activity	inhibitor	–	10 µM	inhibition	-2%
Oc1ccc(-c2nc(-c3ccncc3)c(-c3ccc(F)cc3)[nH]2)cc1	cell-free assay	–	–	0.5 µM	remaining signal	97.3%
Cc1ccc(C(=O)Nc2ccc(CN3CCN(C)CC3)c(C(F)(F)F)c2)cc1C#Cc1cnc2cccnn12	enzyme activity	inhibitor	–	23.5 nM	remaining activity	100%
CC(=O)C1=C(C)N(c2cccc(C(F)(F)F)c2)C(=O)N[C@@H]1c1ccc(C#N)nc1	cell-free assay	–	competition with immobilised ligand	1 µM	remaining binding	91.2%
N#CCCc1ccc2c(c1)-c1[nH]c3ccc([N+](=O)[O-])cc3c1CC(=O)N2	cell-free assay	–	–	0.5 µM	remaining signal	52.1%
